Sampled rows, rich in hits. Any-hit rate of the full collection: about 2.1%.
Runt-CBFb FRET: inhibitors of RUNX1 Runt–CBFb binding, primary screen, biochemical, FRET, Cerulean-Runt, Venus-CBFb, uHTS; Cerulean-Runt/Venus-CBFb FRET ratio 530/480, 1 h; inhibition, % at 20 µM; 0.46% of 220,000 active; AID 1496, 2009;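 active = inhibition over about 50% at 20 µM in the single-dose screen, limit read from the data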;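 also: 0% = DMSO wells and 100% = excess unlabeled CBFb competitor control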
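Assay system: Cerulean-Runt domain fusion protein, energy donor; Signal: fluorescence energy transfer, 422 nm excitation, 530/480 nm emission; Timing: 1 h compound exposure, room temperature; Control set: unlabeled CBFb; Medium: Tris buffer pH 7.5 with salts and BSA; Compound: single test concentration of 20 µM, 1% DMSO final; Probe or stimulus: Venus-CBFb 100 nM.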
Hck Nef HTS: inhibitors of Nef-activated human Hck kinase, primary screen, biochemical, Z-Lyte FRET, 384-well, Hck-YEEI. Recombinant Hck-YEEI plus Nef, Z-Lyte FRET kinase assay. inhibition, % at 20 µM. Tyrosine-protein kinase HCK (Homo sapiens), P08631. 0.68% of 220,000 active;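 active = Hck-Nef kinase inhibition above about 50%, limit read from the data; inactive = inhibition below that limit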;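 also: 0% = DMSO with Hck plus Nef and 100% = Hck alone without Nef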
RanGTP-Imp inh: inhibitors of RanGTP-importin-beta interaction, primary screen, biochemical, FRET, CFP-Ran, YFP-importin-beta, homogeneous; Ran GTPase (GTP-bound) - importin-beta complex; cell-free CFP-Ran/YFP-importin-beta FRET ratio; inhibition, % (no concentration beside the values); 1.1% of 300,000 active; AID 2216, 2009;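 active = more than half of the replicate wells show a fall in the fluorescence ratio signal beyond about 16%, limit read from the data, passing the limit was not always enough; inconclusive = exactly half of the replicate wells pass the set limit; inactive = fewer than half of replicates pass the limit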;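 also: 0% = DMSO wells and 100% = Ran loaded with GDP instead of GTP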
Runt-SMMHC FRET: inhibitors of RUNX1 Runt–CBFb-SMMHC binding, primary screen, biochemical, FRET, Cerulean-Runt, Venus-CBFb-SMMHC, uHTS; AID 1434, 2008; inhibition, % at 20 µM; 0.74% of 220,000 active; Cerulean-Runt/Venus-CBFb-SMMHC FRET ratio 530/480, 1 h;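 active = mean inhibition across duplicate retests at 20 µM reaching about 50%, limit read from the data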;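 also: 0% = DMSO wells and 100% = wells with excess untagged CBFb-SMMHC; inhibitors lower the FRET ratio by blocking Runt binding to CBFb-SMMHC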
pCIP destab: p/CIP-EGFP fusion destabilizers, primary screen, fluorescence, F442A cells; 16 h; decrease of EGFP signal, % at 10 µM; 0.01% of 290,000 active; AID 1984, 2009;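 active = EGFP signal decrease of at least 30% at 10 µM or well 3 SD below plate mean, unless failing retest; inactive = the rest, including hits failing retest or dose response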
Pemphigus Ab inh: inhibitors of pemphigus antibody binding to DSG3, primary screen, biochemical, bead-based, flow cytometry, scFv-GFP; Desmoglein-3 (Homo sapiens), P32926; DSG3-coupled beads, scFv-anti-DSG3-GFP binding; stronger effect = lower value; binding (percent of control), % at 10 µM; 0.48% of 310,000 active; AID 588358, 2011;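 active = binding more than 3 SD below its plate's average and above zero; inconclusive = below that plate limit but binding exactly zero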;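 also: hits lower antibody fragment binding to DSG3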
Active calls of the source: *; ? = inconclusive; . = not tested or not shown; ! = not active in a repeat.

SMILES | Runt-CBFb FRET | Hck Nef HTS | RanGTP-Imp inh | Runt-SMMHC FRET | pCIP destab | Pemphigus Ab inh
Cc1ccc(C)c(OCCNc2ncccc2[N+](=O)[O-])c1 | . | . | 3 | . | -12 | 101
COc1cc(/C=C2/CC/C(=C/c3ccc(O)c(OC)c3)C2=O)ccc1O | -11 | 10 | -60 | -140 | -11 | 86
O=C(CN1CCc2ccccc21)Nc1ccc2c(c1)OCO2 | 2 | 3 | 3 | 1 | -4 | 72*
OC(CN1CCCCC1)Cn1c2ccccc2c2ccccc21 (configuration not stated) | . | . | 5 | . | -6 | ?
COc1ccc(NC(=O)COC(=O)CCc2nc3ccccc3c(=O)[nH]2)c(OC)c1 | . | . | . | . | . | 102
CC(=O)N1CCc2c(sc(NC(=O)CS(=O)(=O)c3ccc(F)cc3)c2C#N)C1 | . | . | 2 | . | . | 99
COC(=O)C1=CN(C(C)C)C=C(C(=O)OC)C1c1cccc(OC)c1 | 72* | 61* | 66* | -16 | 1 | 109
CC(=O)NNc1cc(N2CCOCC2)nc(N2CCOCC2)n1 | 49 | 19 | 83* | 86* | 2 | 106
COC(=O)c1ccc(CNC(=O)c2ccc(S(=O)(=O)N3CCCC(C)C3)cc2)cc1 (configuration not stated) | . | . | . | . | . | 108
CC(=O)c1c(N2CCN(C)CC2)nc(=S)n(Cc2ccccc2)c1C | 62* | 6 | ? | 83* | -8 | 116
O=C(NC12CC3CC(CC(C3)C1)C2)N1CCN(C(=O)c2ccco2)CC1 | 0 | 3 | -3 | 4 | 3 | 92
CC1=CC(=C(C#N)C#N)C=C(C)N1CCN1CCN(C(=O)Nc2ccc(Cl)c(Cl)c2)CC1 | -14 | 6 | -3 | -10 | 8 | 116
COc1ccc(NC(=O)CSc2nc3c([nH]c4ccccc43)c(=O)n2C)c(OC)c1 | . | . | 2 | . | 1 | 49*
COc1ccc(/C=C/C(=O)OCC(=O)NC2CCCCCC2)cc1 | . | . | . | . | . | 98
O=C(CN(C1CCCCC1)C1CCCCC1)N1CCc2ccccc2C1 | -4 | 1 | -3 | 4 | 6 | 41*
NC(=NC1CCCCC1)NS(=O)(=O)c1ccccc1 | . | . | 3 | . | 4 | 85
O=C(Nc1cc(S(=O)(=O)N2CCOCC2)ccc1N1CCCCC1)c1ccccc1 | . | . | . | . | . | 95
O=C(NC1CC1)c1ccc(CS(=O)c2ccc(Br)cc2)o1 (configuration not stated) | . | . | 0 | . | -1 | 105
CN1CCC2(CC1)C1CN(C)CC=C1C(C#N)=C(N)C2(C#N)C#N (configuration not stated) | 71*! | 8 | 43* | 75* | -17 | 103
Cc1cnc(C(=O)N2CCN(S(=O)(=O)c3cc(C(F)(F)F)cc(C(F)(F)F)c3)CC2)cn1 | . | . | . | . | . | -17*
N=c1oc2ccc3ccccc3c2cc1-c1nc(-c2ccccc2)cs1 | 22 | 2 | 73* | 29 | 3 | 106
O=C1COc2ccc(C(=O)COC(=O)CCCOc3ccccc3)cc2N1 | . | . | . | . | . | 82*
O=C(Nc1ccc(NC(=O)N2CCN(c3ccccc3O)CC2)cc1)N1CCN(c2ccccc2O)CC1 | . | . | -1 | . | -6 | 54*
O=C(CNC(=O)Cc1ccccc1)N=Nc1c(O)[nH]c2ccccc12 | . | . | 0 | . | 9 | .
Cc1nc2ccc(NS(=O)(=O)c3ccc(Br)cc3)cc2s1 | . | . | . | . | . | 109
SMILES | Runt-CBFb FRET | Hck Nef HTS | RanGTP-Imp inh | Runt-SMMHC FRET | pCIP destab | Pemphigus Ab inh
Nc1c(C(=O)NCCN2CCOCC2)c2nc3ccccc3nc2n1CCc1ccccc1 | 74* | 48 | 85* | 41 | -13 | 118
CCOC(=O)c1c(NC(=S)N2CCCCC2)sc2c1CCN(C(=O)OCC)C2 | -1 | -4 | 5 | 0 | -15 | 99
CCN(CC1CCCO1)C(=O)CCc1nnc(CCc2ccccc2OC)o1 (configuration not stated) | . | . | -2 | . | -7 | 102
CCn1cc(/C=N/N=C2\CCC3C4CCc5cc(O)ccc5C4CC[C@]23C)c(C)n1 (some centres not stated) | 1 | 11 | 2 | 0 | -2 | 108
N#Cc1cc2c(=O)n3ccccc3nc2n(CCCN2CCOCC2)c1=O | 77* | 149* | 95* | 62* | -14 | .
N#C/C(=C\c1c(N2CCCCCC2)nc2ccccn2c1=O)C(=O)NC1CCS(=O)(=O)C1 (configuration not stated) | 4 | 6 | 0 | 82* | -3 | 111
CCc1cccc2c(SCC(=O)NCC3CCCO3)nc(-c3ccc(F)cc3)nc12 (configuration not stated) | 0 | 2 | 5 | 2 | -16 | 78*
COc1ccc(CCC(=O)O)cc1OC | 0 | -9 | 1 | -2 | -3 | 100
CN(Cc1ccccc1)C(=O)Cn1cccc1C(=O)c1ccccc1 | 1 | -15 | 70* | 3 | 10 | .
O=C(O)CC1=C(Nc2ccccc2)C(=O)N(c2ccccc2)C1c1ccc(Br)cc1 (configuration not stated) | -1 | 19 | -4 | -1 | -5 | 106
CCC(c1nnnn1Cc1ccccc1)N1CCN(c2ccc(OC)cc2)CC1 (configuration not stated) | -1 | 23 | 0 | 5 | -16 | 100
CCN1CCN(c2nc3c(C)cccn3c(=O)c2/C=C(\C#N)C(=O)NCCCOC)CC1 | . | . | -42 | . | -15 | 105
Cc1ccc(-n2c(=O)c(C#N)cc3c(=O)n4cccc(C)c4nc32)cc1 | 122* | 67* | 93* | 59* | -6 | 98
Cc1cccn2c(=O)c3cc(C(=O)NCc4ccco4)c(=N)n(C4CCCCC4)c3nc12 | . | . | 130* | . | -11 | 91
COc1ccc(-c2coc3c(C)c4oc(=O)c(CC(=O)O)c(C)c4cc23)cc1 | . | . | 12 | . | -1 | 102
COc1ccc(OC)c(N(CC(=O)N2CCCC2)S(=O)(=O)c2ccc(OC)c(OC)c2)c1 | -1 | -8 | -3 | -2 | -4 | 85
Cc1cc(C)c(C#N)c(Sc2ccc(N)cc2)n1 | 1 | 2 | 2 | 2 | -3 | 98
Cc1ccc(S(=O)(=O)NC(C(=O)Oc2ccc3c(C)c(Cl)c(=O)oc3c2)c2ccccc2)cc1 (configuration not stated) | 64* | 88* | 72* | 59* | 0 | 84
COC(=O)C1=CN(c2cc(C)cc(C)c2)C=C(C(=O)OC)C1c1cccc(F)c1 | . | . | 4 | . | 7 | 111
Cc1ccc(C)c(NC(=O)c2nnn(Cc3ccccc3)c2N)c1 | 0 | 0 | 168* | -32 | -5 | .
Clc1cnc(N/N=C/c2cccs2)c(Cl)c1 | -1 | 1 | -4 | 2 | -10 | 94
O=C(O)/C=C/c1ccc([N+](=O)[O-])o1 | 2 | 27 | 8 | 0 | -1 | 102

Compound activity (PubChem)
